# Results of several laboratories.
# pEC50, pIC50: −log10 of the molar value.
Structure (SMILES),tested on,assay,setting,endpoint,result
O=C(Nc1ccccc1)Nc1ccc(Oc2nnc(-c3ccc(Cl)cc3)c3ccccc23)cc1,MCF7,"cell growth or viability, MTT","2.5 µM, 24 h",viability,3.32%
CCN(CC)c1ccc(/C=N/c2ccc(Br)cc2)c(O)c1,,DPPH scavenging,,pIC50,4.36
CC(=NNC(=O)c1ccccc1)c1ccc(Nc2nnc(-c3ccc(Cl)cc3)c3ccccc23)cc1,MCF7,"cell growth or viability, MTT",2.5 µM,cell death,86.3%
Clc1cccc(/C=N/N=C/c2cccc(Cl)c2)c1,,DPPH scavenging,,pIC50,2.63
Cc1c(C(=O)O)ccc2c3n(nc12)[C@@H]1[C@H](C3)N(CC2CC2)[C@@]2(C(=O)Nc3cc(Cl)ccc32)[C@H]1c1cccc(Cl)c1F,SJSA-1,"cell growth or viability, resazurin",,GI50,0.007 µM
C=CC(=O)NC1CCN(c2ncc3ncnc(Nc4ccc(Oc5ccc6c(c5)ncn6C)c(C)c4)c3n2)CC1,C-33-A,cell growth or viability,,pEC50,6.94
Brc1ccc(/C=N/N=C/c2ccc(Br)cc2)cc1,,DPPH scavenging,,pIC50,< 2.52
CC(=NNC(=O)c1ccccc1Br)c1ccc(Nc2nnc(-c3ccc(Cl)cc3)c3ccccc23)cc1,MCF7,"cell growth or viability, MTT",2.5 µM,cell death,85.4%
O=C1O[C@H]([C@@H](O)CO)C(O)=C1O,,"DPPH scavenging, absorbance",30 min,pIC50,4.94
Nc1ccc(/C=N/N=C/c2ccc(N)cc2)cc1,,DPPH scavenging,,pIC50,< 2.52
CCN(CC)c1ccc(/C=N/c2ccc(F)cc2)c(O)c1,,DPPH scavenging,,pIC50,4.52
CC(=NNC(=O)c1ccccc1O)c1ccc(Nc2nnc(-c3ccc(Cl)cc3)c3ccccc23)cc1,MCF7,"cell growth or viability, MTT","5 µM, 24 h",viability,33.8%
Brc1ccccc1/C=N/N=C/c1ccccc1Br,,DPPH scavenging,,pIC50,< 2.52
